Bioassay records: PubChem, several laboratories
An excerpt weighted towards active compounds, which were near 2% of everything screened.
PvdQ inh – blocks Pseudomonas aeruginosa PvdQ acylase activity; AID 488965; inhibition, % at 10 µM; purified PvdQ acylase, fluorescence plate reader; actives 0.063% (n = 340,000); in the data active = inhibition above about 30%, passing the limit was not always enough;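 also: 0% = vehicle neutral wells and 100% = reference inhibitor wells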
HKDC1 inhibitor – HKDC1 (human) hexokinase inhibition | recombinant HKDC1, G6PDH/diaphorase resazurin coupled fluorescence | inhibition, % at 20 µM | actives 0.16% (n = 340,000);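 active = inhibition above about 35% when tested at 20 µM, limit read from the data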;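 also: plate controls were DMSO wells with enzyme for no effect and DMSO wells lacking enzyme for full effect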
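test system = in-house recombinant HK5 (HKDC1) enzyme | amount = HKDC1 at 5 µg/mL | control set = DMSO-enzyme wells negative, buffer-substituted wells positive | compound = one dose of 20 µM, 1% DMSO | schedule = reaction time 90 min, room temperature, protected from light | technique = resorufin fluorescence at 613 nm | reagent = glucose with 1 mM ATP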
IMP-1 inhibitor – inhibitors of Pseudomonas aeruginosa IMP-1 metallo-beta-lactamase | purified IMP-1, nitrocefin hydrolysis, epi-absorbance fluorescence | actives 0.45% (n = 290,000) | AID 1556 | inhibition, % at 5.6 µM;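 active = inhibition above the mean plus 3 SD of all compounds in the same screening run, cut at about 4.5% in these data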;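 also: 0% = IMP-1 with DMSO and 100% = DMSO wells lacking enzyme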
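System – purified recombinant IMP-1 beta-lactamase · Input – IMP-1 dispensed at 0.2 nM · Timing – 15 min preincubation plus 25 min reaction at 25 °C · Signal – Epi-absorbance fluorescence, 480 nm excitation, 530 nm emission · Measure – percent IMP-1 inhibition derived from blank-referenced optical density · Controls – Enzyme-plus-DMSO low control, enzyme-free DMSO high control · Replication – singlicate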
VIM-2 inh – inhibitors of Pseudomonas aeruginosa VIM-2 metallo-beta-lactamase. AID 1527. actives 0.89% (n = 290,000). purified VIM-2, nitrocefin hydrolysis, epi-absorbance fluorescence. inhibition, % at 5.6 µM;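 active = inhibition above the mean of all tested compounds plus 3 SD, cutoff set per screening run, cut at about 7.5% in these data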;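 also: red hydrolysis product quenches plate fluorescence so inhibitors raise well fluorescence; 0% = enzyme with DMSO and 100% = DMSO without enzyme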
ATG4B inhibitor – ATG4B (human) cysteine protease inhibition; ATG4B cleavage of LC3-PLA2, NBD-HPC fluorescence, 1 h; inhibition, % at 8.33 µM; actives 0.51% (n = 340,000); in the data active = inhibition above about 40%
beta cell repl – inducers of beta-cell replication in MIN6 cells; MIN6 cells proliferation, ATPlite luminescence, 48 h; cells starved in 0.2% serum; 100% = growth in 10% serum; proliferation, % at 10 µM; actives 0.29% (n = 330,000);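 active = compounds whose signal lies at least 3.5 SD above the mean of all wells on their plate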;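 also: 0% = DMSO-treated cells in low-serum medium and 100% = 10% serum control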
ATG4B confirm – confirmation of human ATG4B inhibitors; actives 92% (n = 320); ATG4B protease fluorescent substrate cleavage assay; shares compounds with ATG4B inhibitor; inhibition, % at 8.33 µM; AID 504757; in the data active = inhibition above about 39%
PLA2 counter – counter-screen for ATG4B inhibitors: human phospholipase A2; shares compounds with ATG4B inhibitor; purified PLA2, NBD-C6-HPC fluorescence, 45 min; inhibition, % at 8.33 µM; actives 66% (n = 1,600); AID 588402; in the data active = inhibition above about 50%
Target sequence (P04054 whole entry, looked up): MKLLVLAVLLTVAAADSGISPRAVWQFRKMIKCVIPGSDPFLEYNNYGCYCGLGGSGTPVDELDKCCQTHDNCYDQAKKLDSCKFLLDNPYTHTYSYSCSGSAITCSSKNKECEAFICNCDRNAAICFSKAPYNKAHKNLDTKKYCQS
* marks the source's active call; other numbers are inactive results; / = no result shown.

SMILES	PvdQ inh	HKDC1 inhibitor	IMP-1 inhibitor	VIM-2 inh	ATG4B inhibitor	beta cell repl	PLA2 counter	others
OCCNc1nc(SCc2ccccc2)nc2sc3c(c12)CCC3	-14	6	-5	-2	69*	/	90*
O=C(c1ccc(OC2CCN(C/C=C/c3ccc(F)cc3)CC2)cc1)N1CCCC1	4	-6	0	1	42*	-5	48	ATG4B confirm=64*
Cc1ccc(NC(=S)NNc2ccc([N+](=O)[O-])cc2S(=O)(=O)Nc2ccccc2C(=O)O)cc1C	7	7	-1	-2	74*	/	71*
C=CCn1c(COc2cc(C)ccc2C(C)C)nnc1SCC(=O)c1c(N)n(C)c(=O)n(C)c1=O	2	-9	2	1	1	-2	/
CCc1nnc(NS(=O)(=O)c2ccc(NC(=O)c3ccccc3)cc2)s1	5	-11	-6	-3	-10	-1	/
Cc1ccc(S(=O)(=O)Nc2ccccc2/C=N/c2nc3ccccc3n2C(C)C)cc1	-12	6	-2	-1	55*	/	43	ATG4B confirm=57*
COc1ccc(/C=C2/C(=O)N(c3nc4ccccc4s3)N=C2CSc2ccc(Cl)cc2)cc1	6	24	-2	-4	56*	-6	43
Cc1occc1C(=O)N1CCCC(Nc2ccc(C(C)C)cc2)C1 (stereo not drawn)	1	0	-2	-2	50*	-2	58*
COc1ccc(-c2csc(NC(=O)CN3C(=O)C4CC=CCC4C3=O)n2)cc1 (stereo not drawn)	-15	-1	/	/	0	-3	/
Cc1ccccc1-c1nnn(Cc2ccc(F)cc2Cl)n1	-9	-1	-2	-3	44*	-2	46
CC(C)c1ccc(NC2CCCN(C(=O)c3cnn(C(C)C)c3)C2)cc1 (stereo not drawn)	-1	9	-2	-3	45*	-2	49	ATG4B confirm=53*
CCn1cnc2cc(NC(=O)COc3ccc(C)cc3)ccc21	-18	-2	/	/	-2	/	/
N#Cc1c(NC(=S)NC(=O)c2ccccc2)sc2c1CCCC2	-18	-6	-3	-1	-8	-2	/
Oc1ccccc1CN(Cc1ccco1)CC(O)COCc1ccc(Cl)cc1 (stereo not drawn)	8	0	-4	-2	40*	-6	28
CN(C)C(=O)CSc1nc(-c2ccccc2)nc2c1CCCC2	-11	-7	-1	4	-24	4	/
Clc1ccc(OCc2nn3c(C4CCCCC4)nnc3s2)cc1	4	2	-4	-1	2	-4	/
CC(/C=N\NC(=O)CN1CCN(S(=O)(=O)c2ccc(C)cc2)CC1)=C\c1ccccc1	-12	-4	-2	-1	-24	/	/
Cc1ccc(S(=O)(=O)CC(=O)NCc2ccc(Cl)cc2)cc1	-19	-3	/	/	-5	5	/
O=C(Nc1ccccc1-c1ccccc1)c1ccc(Cl)c([N+](=O)[O-])c1	-5	19	-3	-4	41*	0	36
Cc1sc2nc(C3CC3)nc(N3CCN(C(=O)c4ccccc4F)CC3)c2c1C	-10	4	-1	4	54*	-3	71*
COCC(=O)Nc1ccc(S(=O)(=O)N2CCCC2)cc1	-12	-4	-2	-3	8	-5	/
Cc1ccc2oc(=O)c3cnn(CC(=O)N4CCCCC4C)c3c2c1 (stereo not drawn)	0	-12	-1	-1	-3	3	/
CN(C)c1ccc(-c2nnn(Cc3ccccc3Br)n2)cc1	4	-1	1	-3	41*	-1	39	ATG4B confirm=66*
